27 compounds from ChEMBL document CHEMBL1138485, “Discovery of inducible nitric oxide synthase (iNOS) inhibitor development candidate KD7332, part 1: Identification of a novel, potent, and selective series of quinolinone iNOS dimerization inhibitors that are orally active in rodent pain models” (J Med Chem, 2009) can be followed below.

Assay type in all cases: cell-based
The target in experiment [1] is T1, Nitric oxide synthase 3 (Homo sapiens) (UniProt P29474).
T1 sequence (whole entry): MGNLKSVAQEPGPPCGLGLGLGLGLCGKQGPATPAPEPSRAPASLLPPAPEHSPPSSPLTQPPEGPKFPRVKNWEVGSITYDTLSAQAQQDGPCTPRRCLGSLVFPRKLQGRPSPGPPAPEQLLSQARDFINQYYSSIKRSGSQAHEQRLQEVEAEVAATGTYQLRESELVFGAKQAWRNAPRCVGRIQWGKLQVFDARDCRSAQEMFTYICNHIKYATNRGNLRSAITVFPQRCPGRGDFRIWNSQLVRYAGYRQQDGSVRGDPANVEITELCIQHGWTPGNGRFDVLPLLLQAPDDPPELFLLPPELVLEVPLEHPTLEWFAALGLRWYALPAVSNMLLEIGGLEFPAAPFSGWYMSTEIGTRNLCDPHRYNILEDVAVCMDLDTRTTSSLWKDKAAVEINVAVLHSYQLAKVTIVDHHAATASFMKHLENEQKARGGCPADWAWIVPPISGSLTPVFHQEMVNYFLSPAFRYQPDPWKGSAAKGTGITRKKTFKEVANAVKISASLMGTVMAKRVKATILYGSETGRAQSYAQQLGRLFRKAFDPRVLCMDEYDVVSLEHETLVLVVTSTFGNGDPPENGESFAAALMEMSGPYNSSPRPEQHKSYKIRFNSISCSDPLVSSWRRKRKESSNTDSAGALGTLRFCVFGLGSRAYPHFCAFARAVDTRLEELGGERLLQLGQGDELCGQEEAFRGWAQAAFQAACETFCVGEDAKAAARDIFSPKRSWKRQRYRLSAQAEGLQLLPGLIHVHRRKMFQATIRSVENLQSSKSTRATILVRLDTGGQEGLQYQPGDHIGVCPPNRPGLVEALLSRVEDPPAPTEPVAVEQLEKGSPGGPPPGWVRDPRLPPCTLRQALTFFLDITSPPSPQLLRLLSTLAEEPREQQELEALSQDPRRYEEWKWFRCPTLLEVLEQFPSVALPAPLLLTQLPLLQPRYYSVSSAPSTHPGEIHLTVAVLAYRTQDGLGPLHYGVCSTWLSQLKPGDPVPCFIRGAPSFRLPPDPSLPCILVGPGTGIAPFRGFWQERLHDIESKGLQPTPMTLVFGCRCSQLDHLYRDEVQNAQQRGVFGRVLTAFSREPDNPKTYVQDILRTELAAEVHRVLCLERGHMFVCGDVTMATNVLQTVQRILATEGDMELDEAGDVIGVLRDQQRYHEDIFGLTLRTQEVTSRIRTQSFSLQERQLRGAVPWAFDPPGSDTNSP
Kind of experiment: Inhibition of human eNOS expressed in HEK293 cells assessed as NO production at 100 uM by transient transfection assay relative to BBS-4. In short, it runs like this:
(§1)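 HEK293 cells transiently transfected with human eNOS (15 µg plasmid) or nNOS (10 µg plasmid), Fugene 6 at 3:1 µL:µg, 4 h at 37 °C, 10% CO2. Plated at 5 × 10⁵ cells/mL with compound; SEITU 100 µM final as positive control. After 24 h, activated with A23187 (83 nM final, eNOS) or ionomycin (30 µM final, nNOS). After 18 h more, NO read by DAN fluorescence. Inhibition is relative to the maximal inhibition by the control dimerization inhibitor. 3 runs, 10-point curves, n = 3/point.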

Experiment [2] has as its target T2, Nitric oxide synthase 3 (Homo sapiens, UniProt P29474).
T2 sequence (P29474 whole entry): T1 sequence (whole entry)
Kind of experiment: Inhibition of human eNOS expressed in HEK293 cells assessed as NO production by transient transfection assay. In short, it runs like this: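 HEK293 cells grown to ~70% confluence in DMEM/10% FBS with pen/strep, transfected with 15 µg human eNOS plasmid plus Fugene 6 (3:1 µL:µg), 4 h at 37 °C, 10% CO2. Cells replated at 5 × 10⁵/mL, compound added at once, 24 h incubation, then A23187 (83 nM final). After 18 h, NO read by DAN fluorescence.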

The target in experiment [3] is Nitric oxide synthase, inducible (Homo sapiens, UniProt P35228). Kind of experiment: Inhibition of human iNOS expressed in HEK293 cells assessed as NO production by transient transfection assay. In short, it runs like this: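 HEK293 cells grown to ~70% confluence in DMEM/10% FBS with pen/strep. Cells transiently transfected with 10 µg human or murine iNOS plasmid (Fugene 6), 4 h at 37 °C, 10% CO2. Trypsinized, plated at 5 × 10⁵ cells/mL and dosed at once; 1400W 100 µM final as positive control. After 18 h, NO read as DAN fluorescence (10 µg/mL, 20 min RT, then NaOH). EC50 from 3 runs, 10-point curves, n = 8/point.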

In experiment [4] the target is T3, Nitric oxide synthase 1 (Homo sapiens, UniProt P29475). Kind of experiment: Inhibition of human nNOS expressed in HEK293 cells assessed as NO production by transient transfection assay.
The target of experiment [5] is T3, Nitric oxide synthase 1. Kind of experiment: Inhibition of human nNOS expressed in HEK293 cells assessed as NO production at 10 uM by transient transfection assay relative to BBS-4. The gist of the method: as §1

A value given as a limit tells only on which side of the number the result lay.

What is called inhibition is the drop in the measured response relative to a control, in per cent. The term EC50 denotes the midpoint of the concentration-response curve.

T3 sequence (P29475 whole entry): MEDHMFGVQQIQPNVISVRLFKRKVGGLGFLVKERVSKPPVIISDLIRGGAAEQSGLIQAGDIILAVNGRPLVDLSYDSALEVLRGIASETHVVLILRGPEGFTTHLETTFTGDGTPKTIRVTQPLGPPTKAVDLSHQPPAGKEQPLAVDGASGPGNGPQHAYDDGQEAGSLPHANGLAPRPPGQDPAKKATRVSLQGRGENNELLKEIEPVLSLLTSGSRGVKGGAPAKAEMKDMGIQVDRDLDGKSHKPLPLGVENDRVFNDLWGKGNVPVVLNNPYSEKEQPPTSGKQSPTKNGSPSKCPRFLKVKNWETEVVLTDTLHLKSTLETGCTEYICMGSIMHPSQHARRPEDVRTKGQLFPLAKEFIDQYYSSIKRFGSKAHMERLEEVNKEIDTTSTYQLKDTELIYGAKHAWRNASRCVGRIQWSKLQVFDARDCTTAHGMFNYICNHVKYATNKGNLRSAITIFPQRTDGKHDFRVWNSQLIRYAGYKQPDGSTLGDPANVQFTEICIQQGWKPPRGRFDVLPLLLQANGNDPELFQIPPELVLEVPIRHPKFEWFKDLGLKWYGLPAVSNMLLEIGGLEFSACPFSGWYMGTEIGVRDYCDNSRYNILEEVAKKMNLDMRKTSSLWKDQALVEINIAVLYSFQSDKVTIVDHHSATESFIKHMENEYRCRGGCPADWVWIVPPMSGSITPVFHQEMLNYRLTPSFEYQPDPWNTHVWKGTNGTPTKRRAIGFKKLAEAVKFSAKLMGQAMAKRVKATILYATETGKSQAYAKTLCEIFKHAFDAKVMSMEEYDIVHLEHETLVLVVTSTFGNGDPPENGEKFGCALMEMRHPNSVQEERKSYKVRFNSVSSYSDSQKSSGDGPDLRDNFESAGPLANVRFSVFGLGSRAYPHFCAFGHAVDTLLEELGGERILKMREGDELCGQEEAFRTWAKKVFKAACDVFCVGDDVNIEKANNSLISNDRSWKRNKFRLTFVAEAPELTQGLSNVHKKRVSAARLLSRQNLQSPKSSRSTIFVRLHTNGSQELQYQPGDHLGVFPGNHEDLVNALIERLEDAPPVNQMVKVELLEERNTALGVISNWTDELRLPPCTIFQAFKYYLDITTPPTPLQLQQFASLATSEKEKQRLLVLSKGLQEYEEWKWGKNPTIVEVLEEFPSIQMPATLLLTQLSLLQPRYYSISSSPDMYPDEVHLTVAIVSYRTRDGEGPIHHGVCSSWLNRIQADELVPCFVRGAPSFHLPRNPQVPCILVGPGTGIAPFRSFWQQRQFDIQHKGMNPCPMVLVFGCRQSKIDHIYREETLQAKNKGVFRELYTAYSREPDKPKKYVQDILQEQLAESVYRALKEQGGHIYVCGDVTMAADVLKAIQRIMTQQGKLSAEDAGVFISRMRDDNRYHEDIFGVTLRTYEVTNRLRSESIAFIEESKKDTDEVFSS
Chain of Nitric oxide synthase, inducible (P35228 whole entry): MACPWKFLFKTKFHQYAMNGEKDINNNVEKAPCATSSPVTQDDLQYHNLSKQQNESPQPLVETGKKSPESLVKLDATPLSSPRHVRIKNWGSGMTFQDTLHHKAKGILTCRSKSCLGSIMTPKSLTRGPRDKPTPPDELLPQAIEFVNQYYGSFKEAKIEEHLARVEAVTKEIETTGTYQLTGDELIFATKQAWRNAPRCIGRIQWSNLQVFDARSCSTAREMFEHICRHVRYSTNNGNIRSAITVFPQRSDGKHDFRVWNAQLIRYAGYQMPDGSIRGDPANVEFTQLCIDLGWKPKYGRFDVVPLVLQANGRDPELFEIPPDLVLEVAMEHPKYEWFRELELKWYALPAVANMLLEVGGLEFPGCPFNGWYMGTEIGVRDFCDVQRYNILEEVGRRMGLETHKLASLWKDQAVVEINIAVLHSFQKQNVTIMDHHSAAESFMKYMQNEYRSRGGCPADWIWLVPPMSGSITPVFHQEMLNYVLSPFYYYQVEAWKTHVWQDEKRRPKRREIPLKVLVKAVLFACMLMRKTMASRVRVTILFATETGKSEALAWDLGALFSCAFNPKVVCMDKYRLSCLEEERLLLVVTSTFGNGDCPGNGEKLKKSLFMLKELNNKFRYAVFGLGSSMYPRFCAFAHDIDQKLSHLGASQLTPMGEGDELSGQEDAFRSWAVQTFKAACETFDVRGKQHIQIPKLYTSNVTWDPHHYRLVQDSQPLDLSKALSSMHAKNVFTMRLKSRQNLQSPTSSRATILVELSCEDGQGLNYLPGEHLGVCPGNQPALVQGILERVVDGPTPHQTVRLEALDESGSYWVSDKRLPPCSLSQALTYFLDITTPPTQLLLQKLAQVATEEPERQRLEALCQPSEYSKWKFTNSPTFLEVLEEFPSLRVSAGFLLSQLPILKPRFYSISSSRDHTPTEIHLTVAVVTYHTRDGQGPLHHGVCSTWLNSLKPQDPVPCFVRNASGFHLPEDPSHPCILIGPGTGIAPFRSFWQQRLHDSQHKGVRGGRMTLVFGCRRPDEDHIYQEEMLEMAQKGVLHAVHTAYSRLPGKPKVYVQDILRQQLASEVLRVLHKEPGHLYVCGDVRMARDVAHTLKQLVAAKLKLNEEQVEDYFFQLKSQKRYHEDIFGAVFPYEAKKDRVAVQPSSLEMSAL

On to `O=C(C1CCCC1)N(Cc1cc(=O)[nH]c2c(F)cccc12)c1cccc(Cl)c1`, for which the inhibition in experiment [1] is < 50%. Besides, the half-maximal effective concentration (EC50) in experiment [2] is > 100000 nM; in experiment [3], 770 nM; in experiment [4], 10300 nM.
Turning to `Cc1ncsc1C(=O)N(Cc1cc(=O)[nH]c2c(Cl)cccc12)c1cccc(Cl)c1`, the inhibition in experiment [1] and in experiment [5] was < 50% in each case. Also, the concentration giving a half-maximal response (EC50) in experiment [2] was > 100000 nM; in experiment [3], 1300 nM; in experiment [4], > 10000 nM.
For `Cc1ncsc1C(=O)N(Cc1cc(=O)[nH]c2c1CCCC2)c1cccc(Cl)c1`, the EC50 in experiment [3] was found to be 1140 nM.
Turning to `Cc1ncsc1C(=O)N(Cc1cc(=O)[nH]c2c(F)cccc12)c1ccc(Cl)cc1`, the inhibition in experiment [1] and in experiment [5] was < 50% in each case. Also, the EC50 was > 100000 nM in experiment [2], 240 nM in experiment [3] and > 10000 nM in experiment [4].
For `Cc1ncsc1C(=O)N(Cc1cc(=O)[nH]c2c(F)cccc12)c1cccc(C#N)c1`, the figures for the inhibition in experiment [1] and in experiment [5] were < 50% and 2.7%, respectively. The concentration giving a half-maximal response (EC50) in experiment [2] was > 100000 nM; in experiment [3] it was 56 nM; in experiment [4], 2700 nM.
On to `Cc1ncsc1C(=O)N(Cc1cc(=O)oc2c(F)cccc12)c1cccc(Cl)c1`, for which, in experiment [3], the concentration giving a half-maximal response (EC50) stood at 2000 nM.
Regarding `Cc1cnccc1C(=O)N(Cc1cc(=O)[nH]c2c(F)cccc12)c1cccc(Cl)c1`, the figures for the EC50 in experiment [2], in experiment [3] and in experiment [4] were 13000 nM, 89 nM and 2100 nM, respectively.
With `Cc1ncsc1C(=O)N(Cc1cncc2c(F)c(F)ccc12)c1cccc(Cl)c1`, the EC50 in experiment [2] is 37000 nM; in experiment [3], 200 nM; in experiment [4] it was > 10000 nM. For the same compound, the inhibition in experiment [5] was < 50%.
On to `Cc1cccc(N(Cc2cc(=O)[nH]c3c(F)cccc23)C(=O)c2scnc2C)c1`, for which the inhibition in experiment [1] and in experiment [5] was < 50% throughout. Besides, the concentration giving a half-maximal response (EC50) in experiment [2] was > 100000 nM; in experiment [3] it was 100 nM; in experiment [4], > 10000 nM.
For `Cc1ccncc1C(=O)N(Cc1cc(=O)[nH]c2c(F)cccc12)c1cccc(Cl)c1`, the EC50 worked out at 41000 nM in experiment [2], 49 nM in experiment [3] and 2200 nM in experiment [4].
Take `Cc1ncsc1C(=O)N(Cc1cncc2c(F)cccc12)c1cccc(Cl)c1`: in experiment [3], the EC50 was determined as 760 nM.
In the case of `Cc1ncsc1C(=O)N(Cc1cc(=O)[nH]c2cc(F)ccc12)c1cccc(Cl)c1`, the EC50 in experiment [2] is 33000 nM; in experiment [3] it was 53 nM; in experiment [4], 3400 nM.
Take `COc1cccc(N(Cc2cc(=O)[nH]c3c(F)cccc23)C(=O)c2scnc2C)c1`: the inhibition in experiment [1] and in experiment [5] was < 50% in each case. Moreover, the concentration for a half-maximal effect (EC50) in experiment [2] was > 100000 nM; in experiment [3] it was 990 nM; in experiment [4], > 10000 nM.
For `Cc1ncccc1C(=O)N(Cc1cc(=O)[nH]c2c(F)cccc12)c1cccc(Cl)c1`, in experiment [1], the inhibition was < 50%. Also, the EC50 in experiment [2] is > 100000 nM; in experiment [3], 350 nM; in experiment [4], 7900 nM.
For the compound `O=C(c1ccco1)N(Cc1cc(=O)[nH]c2c(F)cccc12)c1ccccc1`, the inhibition in experiment [1] and in experiment [5] was < 50% each time. Further, the half-maximal effective concentration (EC50) in experiment [2] was > 100000 nM; in experiment [3], 1100 nM; in experiment [4] it was > 10000 nM.
As for `Cc1ncsc1C(=O)N(Cc1cc(=O)[nH]c2ccccc12)c1cccc(Cl)c1`, the inhibition in experiment [1] and in experiment [5] was < 50% in each case. Further, the figures for the 50% effective concentration (EC50) in experiment [2], in experiment [3] and in experiment [4] were > 100000 nM, 170 nM and > 10000 nM, respectively.
Take `Cc1ncsc1C(=O)N(Cc1cc(=O)[nH]c2c(F)cccc12)c1ccccc1`: the inhibition in experiment [1] and in experiment [5] was < 50% in each case. The EC50 in experiment [2] was > 100000 nM; in experiment [3], 200 nM; in experiment [4] it was > 10000 nM.
In the case of `Cc1ncsc1C(=O)N(Cc1cc(=O)[nH]c2c(F)cccc12)c1ccccc1Cl`, the inhibition in experiment [1] and in experiment [5] was < 50% each time. Moreover, the EC50 in experiment [2] was > 100000 nM; in experiment [3] it was 13000 nM; in experiment [4] it was > 10000 nM.
Consider `O=C(c1ccco1)N(Cc1cc(=O)[nH]c2ccccc12)c1ccccc1`, for which the inhibition in experiment [1] and in experiment [5] was < 50% throughout. The 50% effective concentration (EC50) was > 100000 nM in experiment [2], 1300 nM in experiment [3] and > 10000 nM in experiment [4].
Regarding `Cc1ncsc1C(=O)N(Cc1cc(=O)oc2c(F)c(F)ccc12)c1cccc(Cl)c1`, in experiment [3], the EC50 came to 840 nM.
On to `Cc1cccnc1C(=O)N(Cc1cc(=O)[nH]c2c(F)cccc12)c1cccc(Cl)c1`, for which the inhibition in experiment [1] was < 50%. Moreover, the results for the EC50 in experiment [2], in experiment [3] and in experiment [4] were > 100000 nM, 420 nM and 4100 nM, respectively.
For `O=C(c1cncs1)N(Cc1cc(=O)[nH]c2c(F)cccc12)c1cccc(Cl)c1`, the inhibition in experiment [1] was < 50%. In addition, the EC50 in experiment [2] is > 100000 nM; in experiment [3], 53 nM.
As to `Cc1ncsc1C(=O)N(Cc1cc(=O)[nH]c2ccc(F)cc12)c1cccc(Cl)c1`, the inhibition in experiment [1] and in experiment [5] was < 50% throughout. The EC50 in experiment [2] was > 100000 nM; in experiment [3] it was 300 nM; in experiment [4] it was > 10000 nM.
With `Cc1ncsc1C(=O)N(Cc1cc(=O)[nH]c2cccc(F)c12)c1cccc(Cl)c1`, the inhibition in experiment [1] and in experiment [5] was < 50% throughout. Further, the half-maximal effective concentration (EC50) in experiment [2] was > 100000 nM; in experiment [3], 500 nM; in experiment [4] it was > 10000 nM.
Take `Cc1ncsc1C(=O)N(Cc1cc(=O)[nH]c2c(F)cccc12)c1cccc(F)c1`: the values for the EC50 in experiment [2] and in experiment [3] were 15000 nM and 62 nM, respectively.
For the compound `Cc1ncsc1C(=O)N(Cc1cc(=O)[nH]c2ccccc12)c1ccccc1`, the inhibition in experiment [1] and in experiment [5] was < 50% each time. Moreover, the EC50 in experiment [2] was > 100000 nM; in experiment [3], 500 nM; in experiment [4], > 10000 nM.
Regarding `Cc1noc(C)c1C(=O)N(Cc1cc(=O)[nH]c2c(F)cccc12)c1cccc(Cl)c1`, the concentration giving a half-maximal response (EC50) was determined as 6800 nM in experiment [2], 16 nM in experiment [3] and 500 nM in experiment [4].
